Assay outcomes: PubChem, several laboratories
SR-BI uptake up: activators of SR-BI mediated DiI-HDL uptake, primary screen, ldlA[mSR-BI] CHO cells, DiI fluorescence. 3 h; 100 = double the neutral-control signal. activation, % at 12.5 µM. 0.096% of 320,000 active;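 active = mean replicate activation of at least 60% and every replicate at or above 60%; inconclusive = mean or all-replicate condition met, but not both; inactive = mean below 60% and not all replicates reaching 60%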;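 also: 0% = median plate neutral-control signal and 100% = twice that signal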
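Assay system: CHO ldlA[mSR-BI] cells, LDL receptor-null, SR-BI overexpressing; medium: Ham's F12 with 0.5% BSA, HEPES 25 mM, pH 7.4; also added: DiI-HDL 10 µg/mL; timing: 3 h uptake period with compound, 37 °C; signal: DiI fluorescence, bottom read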
PKA-R1A activ: activators of PKA-R1A holoenzyme, primary screen, biochemical, fluorescence polarization, Cy5-IP20, bovine R1A, mouse PKAc | activation, % at 11.4 µM | cAMP-dependent protein kinase type I-alpha regulatory subunit (Bos taurus) + … | PKA-R1A dissociation; scaled: DMSO 0%, 113 µM cGMP 100% | AID 504707, 2011 | 0.083% of 340,000 active;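 active = percent activation above the mean of all tested compounds plus 3 SD, cut at about 19% in these data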;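 also: higher means more PKAc released from R1A so a rise in polarization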
PKA-R2B act: activators of PKA-R2B holoenzyme, primary screen, biochemical, fluorescence polarization, Cy5-IP20, human; PKA-R2B holoenzyme dissociation; R2B truncated from residue 108, S112A mutant; 0% DMSO only, 100% 113 µM cGMP; 0.079% of 340,000 active; AID 504700, 2011; activation, % at 11.4 µM;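 active = activation above a cutoff set at the mean over all compounds plus 3 SD, cut at about 18% in these data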;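 also: higher means more holoenzyme dissociation and a rise in polarization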
Target sequence (P31323 whole entry, looked up, other chains not shown, the tested form may be a part): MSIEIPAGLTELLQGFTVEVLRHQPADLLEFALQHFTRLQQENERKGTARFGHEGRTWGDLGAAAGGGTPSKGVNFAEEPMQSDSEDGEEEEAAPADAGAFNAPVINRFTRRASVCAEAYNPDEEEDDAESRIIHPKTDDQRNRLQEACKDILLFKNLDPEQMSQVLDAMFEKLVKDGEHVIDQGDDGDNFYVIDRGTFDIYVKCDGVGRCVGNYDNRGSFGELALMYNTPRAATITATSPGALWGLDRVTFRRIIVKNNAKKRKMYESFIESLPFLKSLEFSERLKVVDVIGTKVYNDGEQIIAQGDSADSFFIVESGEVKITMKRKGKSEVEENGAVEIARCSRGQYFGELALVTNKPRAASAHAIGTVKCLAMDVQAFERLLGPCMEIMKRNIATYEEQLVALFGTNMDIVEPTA
Vif inh: HIV Vif self-association inhibitors, primary screen, imaging, HEK293T, single point; inhibition, % at 7.49 µM; 0.35% of 340,000 active; HEK293T cells, Vif self-association by quenched fluorescence, 24 h; in the data active = inhibition above about 50%, passing the limit was not always enough; inconclusive = no clear call, values can overlap the other calls; inactive = below about 31%
SR-BI HDL uptake: inhibitors of SR-BI mediated HDL lipid uptake, primary screen, ldlA[mSR-BI] cells, fluorescence, single point | Scavenger receptor class B member 1 (Mus musculus), Q61009 | ldlA[mSR-BI] CHO cells, DiI-HDL uptake fluorescence, 3 h | inhibition, % at 12.5 µM | 0.96% of 320,000 active;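 active = mean replicate inhibition of at least 70% and a set share of replicates each scoring 70 or more; inconclusive = meets just one of the two criteria; inactive = fails both criteria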;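 also: 0% = median of neutral control wells and 100% = median of positive control wells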
The depositor's hits bear a star; ? = inconclusive; nt = not tested or not shown. A selection: hits, their analogues and other compounds. The true share with any hit is near 1.4%.

SMILES	SR-BI uptake up	PKA-R1A activ	PKA-R2B act	Vif inh	SR-BI HDL uptake
COc1cccc(N2CCN(C(=O)c3ccc(CS(=O)c4ccc(C)cc4)o3)CC2)c1 (centres undefined)	-14.7	-8.0	-7.2	56.3*	14.7
O=[N+]([O-])c1ccc(N/N=C/c2c[nH]c3ccccc23)cc1	-92.2	6.7	2.7	nt	92.2*
CCOc1ccc(-c2cc(C(=O)Nc3ccc(C)c(NS(C)(=O)=O)c3)[nH]n2)c(C)c1	nt	nt	nt	-30.6	nt
COc1cccc(C(C(=O)NC2CCCC2)N(C(=O)c2ccco2)c2ccc(C(C)=O)cc2)c1OC (centres undefined)	234.4*	8.3	-5.5	-6.2	-234.4
CCOC(=O)C(=O)NC12CC3CC(CC(C3)C1)C2	63.1*	4.0	5.1	nt	-63.1
COCCNC(=S)N1CCN(S(C)(=O)=O)CC1	16.2	1.8	-2.7	-5.1	-16.2
Cn1ccnc1CN1CCCCC1C(=O)Nc1ccc(Oc2cccnc2)cc1 (centres undefined)	20.6	-2.1	-3.1	-8.3	-20.5
Cc1[nH]c2ccccc2c1N=Nc1ccc(F)cc1	-83.1	-11.4	-9.8	12.8	83.1*
NC(=S)n1[nH]c(-c2ccc([N+](=O)[O-])cc2)c(N=Nc2cccc([N+](=O)[O-])c2)c1=O	-87.2	7.9	-2.6	-28.9	87.2*
COc1ccccc1C(=O)N/C(=C/c1ccc(Br)cc1)C(=O)N1CCOCC1	nt	-5.2	-1.4	-1.8	nt
Cc1ccc(NC(=S)N/N=C/c2c(C)[nH]c3ccccc23)cc1	-102.1	2.8	-13.5	0.2	102.1*
COc1cccc(-c2cc(C(F)(F)F)n3nc(C(=O)Nc4c(C)n(C)n(-c5ccccc5)c4=O)cc3n2)c1	-78.4	1.6	-6.8	-4.3	78.4*
COc1ccc2cc(-c3cc(C(=O)OCC(=O)Nc4c(C)n(C)n(-c5ccccc5)c4=O)c4ccccc4n3)ccc2c1	-76.1	1.4	-5.0	20.2	76.1*
Cc1cccc(NC(=O)CCS(=O)(=O)c2cccc3nsnc23)c1C	70.4*	-3.8	-3.8	-1.8	-70.4
Cc1cc(C)nc(NS(=O)(=O)c2ccc(NS(=O)(=O)c3ccsc3)cc2)n1	nt	nt	nt	74.4*	nt
C=C1c2cccc(OC)c2O[C@H](C(=O)OCC)[C@@H]1CC(CC)CCCC (some centres undefined)	-84.5	-3.1	-3.9	-5.0	84.5*
CC1CC(N(C(=O)c2ccc(Cl)cc2)c2ccccc2)c2ccccc2N1C(=O)c1ccco1 (centres undefined)	-4.4	0.7	1.5	nt	4.4
CCCCn1nc(NC(=O)c2cccs2)c2cc3cc(OC)ccc3nc21	-82.0	-5.8	-5.3	-6.9	82.0*
C/C(=N\NC(=O)c1c(Cl)c(C)nn1C)c1cccc(NC(=O)COc2ccccc2)c1	-62.5	2.1	-0.2	0.7	62.5
COc1cccc(C(=O)Nc2nc(-c3ccc(S(=O)(=O)N4CCOCC4)cc3)cs2)c1	-65.0	-8.3	-8.2	-7.5	65.0
COc1cc(SC)ccc1C(=O)NCCOc1ccc(C)c(C)c1	1.5	-9.0	-6.4	-4.1	-1.5
COc1ccc(OCc2nnc(SCC(=O)Nc3cccc(Cl)c3)o2)cc1	12.5	-1.2	-3.4	51.4*	-12.5
CC(CCN1CCN(CCO)CC1)c1ccccc1 (centres undefined)	3.7	0.2	-3.6	-3.5	-3.7
COc1ccccc1Nc1nc(-c2cccc([N+](=O)[O-])c2)cs1	-59.0	-0.9	-6.9	-5.5	59.0
Cc1onc(-c2ccccc2Cl)c1C(=O)N1CCN(C)CC1	2.0	1.0	4.1	50.7*	-2.0
SMILES	SR-BI uptake up	PKA-R1A activ	PKA-R2B act	Vif inh	SR-BI HDL uptake
CCc1nnc(NC(=O)c2nc(S(=O)(=O)Cc3ccc(C)cc3)ncc2Cl)s1	64.3*	-7.0	-2.1	-17.4	-64.3
O=C(/C=C/NNC(=O)c1ccccc1)c1ccc(Br)cc1	-118.1	-7.0	-9.0	2.6	118.1*
CCN(CC)S(=O)(=O)c1ccc(N2CCCCC2)c(NC(=O)/C(C#N)=C/c2ccc(OC)cc2)c1	-7.6	-14.4	5.3	1.9	7.6
O=c1oc(-c2ccc(Br)cc2)nc2ccccc12	19.2	-6.3	7.1	-6.6	-19.1
COc1ccccc1NC(=S)N1CCN(C(=O)C2CCCO2)CC1 (centres undefined)	20.1	-4.8	-2.2	64.3*	-20.1
Cc1ccc(C(C[N+](=O)[O-])c2c(-c3ccccc3O)[nH][nH]c2=O)cc1 (centres undefined)	11.3	-1.6	1.5	3.1	-11.3
Cc1cc(C)c(Cc2c(C)nc3c(C(=O)NCc4ccco4)cnn3c2C)c(C)c1	1.0	2.6	-3.2	19.0	-1.0
CCC(C)Sc1ccc(-c2nc3cnccn3c2NC2CCCCC2)cc1 (centres undefined)	-63.3	4.4	-12.0	9.2	63.3
Cc1cccc(NC(=O)CSc2nc3ccccc3o2)c1	4.2	-4.5	-9.4	-2.8	-4.2
COc1cc(C(=O)Nc2sc(C)c(C)c2C(=O)O)cc(OC)c1OC	2.3	1.0	9.0	-1.2	-2.3
CC(C)n1c(O)c(N=NC(=O)Cc2csc(N3CCOCC3)n2)c2ccccc21	12.0	4.2	-1.4	0.3	-12.0
COc1ccc(C[C@@H]2OC3(C=CC(=O)C=C3)O[C@H]2Cc2ccc(OC)cc2)cc1	1.0	-10.6	-9.5	69.3*	-1.0
Clc1ccccc1C1Nc2cccc3cccc(c23)N1	10.4	-0.7	-1.1	10.3	-10.4
CCOC(=O)C1=C(C)N=C2SCCC(=O)N2C1c1cccs1 (centres undefined)	8.6	-1.8	10.0	-2.5	-8.6
Clc1cc2c(c(CSc3nc4ccccc4n4cccc34)c1)OCOC2	-15.8	-3.0	2.1	76.2*	15.8
CCOc1cc(C(=O)Nc2ccc3c(c2)OCO3)ccc1OC(F)F	-88.7	-2.2	-9.2	-0.2	88.7*
Cn1c(=O)c2c(ncn2CCOc2cccc(Br)c2)n(C)c1=O	-4.4	-5.5	-3.4	0.9	4.4
COc1ccc(CCNC(=O)c2ccc(CNS(=O)(=O)c3ccc(C(C)(C)C)cc3)cc2)cc1OC	-65.2	1.6	-12.6	-4.0	65.2
CC(=O)c1c(O)cc2c3c1OC(C)(C)C1CCC(C)(CC31)O2 (centres undefined)	nt	7.4	-10.2	0.2	nt
